Data reported in article PMC3234294 (Analytical chemistry, 2011).

Experiments:
[1] = QCM binding of antibodies to MUA sensor surface; conditions: 1 μl of 1 μg/μl MAb spiked into 1 ml PBS
In short: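 Au QCM electrodes, bare or modified by overnight SAM formation at 4 °C (MUA or peptide monolayers), rinsed with water and placed in 1 ml PBS. Therapeutic monoclonal antibodies (1 μg/μl stock) were spiked sequentially, 1 μl each, into the cuvette. Frequency change was recorded against time with a network/impedance analyzer.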

[2] = QCM binding of antibodies to bare Au sensor surface; conditions: 1 μl of 1 μg/μl MAb spiked into 1 ml PBS
[3] = system: Cetuximab; assay: QCM nonspecific binding of immobilized CH-19 to Cetuximab; conditions: CH-19 modified Au QCM electrode, PBS, final 1 μg/ml
In short: (§1)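 A CH-19 peptide monolayer was self-assembled on an Au QCM electrode overnight at 4 °C, rinsed, and held in PBS. The non-target therapeutic antibodies were spiked in sequentially into the same cuvette, each as 1 μl into 999 μl PBS (final 1 μg/ml). Label-free frequency shift (ΔF) was followed in real time with a network/impedance analyzer.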

[4] = system: Herceptin; assay: QCM binding of immobilized HER2 mimotope-derived peptides to Herceptin; design: species or system humanized
[5] = system: Rituxan; assay: QCM nonspecific binding of immobilized peptides to Rituxan
In short: as §1

[6] = system: Herceptin; assay: CH-19 piezoimmunosensor analytical performance for Herceptin detection; design: species or system humanized
[7] = system: Avastin; assay: QCM nonspecific binding of immobilized peptides to Avastin
In short: as §1

[8] = EIS of CH-19 modified Au electrode before and after Herceptin; assay type: physicochemical; conditions: bare Au to CH-19 to binding with Herceptin; 0.01 Hz-100 kHz, 5 mV
[9] = CV of CH-19 modified Au electrode before and after Herceptin; assay type: physicochemical; conditions: upon surface deposition of CH-19 and Herceptin; 0.1 M NaClO4, 50 mV/s
[10] = system: Herceptin; conditions: previously reported; ref 16 (Jiang et al.); cited from earlier work
[11] = QCM, CV and EIS summarized, all four peptide designs
[12] = CH-19 modified Au QCM electrode, PBS, final 1 μg/ml

## Avastin: therapeutic MAb, control drug
[1]
  Binding to MUA sensor surface, in words: appreciable
[2]
  Binding to bare Au sensor surface, in words: negligible

## CGSGSGSQLGPYELWELSH [CH-19]
[3]
  frequency shift (ΔF) with Cetuximab: ~ 0 Hz
[4]; CH-19 modified gold QCM electrode (Figure S3)
  Ka (affinity for Herceptin): 7.96e+08 M⁻¹
[4]; Herceptin lowered 10 fold to 0.1 μg/ml, H2O, PBS or HBS-EP
  Buffering effects on Herceptin/CH-19 interaction: similar
[4]; [11]
  Overall binding capacity with Herceptin among peptide designs: highest binding capacity with Herceptin
[4]; estimated by Sauerbrey's equation, ΔF of 1 Hz about 1 ng, PBS, 1 μg/ml Herceptin
  Herceptin bound to the CH-19 modified gold QCM electrode (mass): ~ 225 ng
[4]; simple buffer (1 ml HBS-EP), 1 μl Herceptin stock 1 μg/μl, no serum
  frequency change (ΔF) with free Herceptin: ~ 275 Hz
[5]; [12]
  frequency shift (ΔF) with Rituxan: ~ 0 Hz
[5]; [11]
  Nonspecific binding activity with Rituxan among peptide designs: lowest nonspecific binding activity
[6]; PBS buffer
  sensitivity: 0.52 Hz · ml/ng
[6]; PBS buffer, frequency change vs time
  time to detection of Herceptin, in words: within minutes
[6]; PBS buffer, S/N = 3, N ~ 1.85 Hz
  detection limit: 10.70 ng/mL
[6]; in simple buffers and in human serum samples (Table S3)
  detection limit: 0.038 nM
[6]; piezoimmunosensor assay, standard curve in HBS-EP buffer
  detection limit: 0.038 nM
[7]; [12]
  frequency shift (ΔF) with Avastin: ~ 0 Hz
[7]; [11]
  Nonspecific binding activity with Avastin among peptide designs: lowest nonspecific binding activity
[8]
  Nyquist plots (electron transfer resistance): enlarged step-by-step
[9]
  redox peaks of Fe(CN)6 probe: gradually disappeared

## GPYELWELSH
[10]
  specific binding activities to Herceptin, in words: exhibited specific binding activities to Herceptin

## QLGPYELWELSH
[10]
  specific binding activities to Herceptin, in words: exhibited specific binding activities to Herceptin

## Rituxan: therapeutic MAb, control drug
[1]
  Binding to MUA sensor surface, in words: appreciable
[2]
  Binding to bare Au sensor surface, in words: negligible
